IMP-1 inhibitor: inhibitors of Pseudomonas aeruginosa IMP-1 metallo-beta-lactamase. purified IMP-1, nitrocefin hydrolysis, epi-absorbance fluorescence. inhibition, % at 5.6 µM. 290,000 tested, 0.45% active. AID 1556;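 active means inhibition above the mean plus 3 SD of all compounds in the same screening run, cut at about 4.5% in these data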;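 further: 0% = IMP-1 with DMSO and 100% = DMSO wells lacking enzyme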
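Assay system: purified IMP-1; Quantity: IMP-1 0.2 nM before substrate addition; Medium: HEPES buffer pH 7.1 with ZnSO4 and Brij 35; Incubation: 15 min enzyme–compound preincubation, then 25 min nitrocefin reaction, 25 °C; Signal: fluorescence quenching readout, ex 480/em 530 nm; Controls: DMSO with and without IMP-1; Repeats: singlicate testing.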
NLRP3 yeast inh: inhibitors of NALP3 inflammasome in yeast; Yeast reconstituted NLRP3/ASC/caspase-1, beta-gal luminescence, 24 h; inhibition, % at 10 µM; 330,000 tested, 0.39% active; AID 2825;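 active means inhibition of 50% or more; inactive means inhibition below 50%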;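 further: plate controls were induced DMSO wells for no effect and uninduced yeast grown without galactose for full effect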
PolyA inh: yeast polyadenylation inhibition. S. cerevisiae SKY197-pL101 polyadenylation reporter, beta-gal luminescence; efflux-impaired pdr1/pdr3 knockout yeast; score 100 = 6 SD above DMSO. activity score, % at 12 µM. 300,000 tested, 0.02% active. AID 1875;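 active means lowest replicate activity score at least 50, where 100 means six control SD above control mean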;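 further: yeast exposed to compound for 9 h at 30 °C; higher score means more reporter readthrough which indicates perturbed polyadenylation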
SUMO Mot1 rescue: blocks SUMOylation pathway, rescuing yeast Mot1-301 growth; growth rescue, % at 18.8 µM; 320,000 tested, 1% active; S. cerevisiae Mot1-301 growth rescue, ATP luminescence, 38.5C; percent above DMSO median, 100 means doubled;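 active means every valid replicate shows activation above 250% relative to neutral control wells; inactive means the rest, any valid replicate at or below 250%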;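 further: OY570 slx delta 5 strain wells were the positive control but not used for scaling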
NALP1 inh: NALP1 inhibition; S. cerevisiae NALP1/ASC/caspase-1 growth, X-gal OD620, 72 h; inhibition, % at 10 µM; 280,000 tested, 0.61% active; AID 2071; in the data active means inhibition mostly above about 24%, no sharp cut-off; inactive means mostly below about 32%
VIM-2 inhibitor: blocks Pseudomonas aeruginosa VIM-2 metallo-beta-lactamase. inhibition, % at 5.6 µM. purified VIM-2, nitrocefin hydrolysis, epi-absorbance fluorescence. 290,000 tested, 0.89% active. AID 1527;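 active means inhibition above the mean of all tested compounds plus 3 SD, cutoff set per screening run, cut at about 7.5% in these data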;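 further: red hydrolysis product quenches plate fluorescence so inhibitors raise well fluorescence; 0% = enzyme with DMSO and 100% = DMSO without enzyme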
* marks the source's active call; other numbers are inactive results; nt = not tested or not shown; + = active, no number; ! = not active in a repeat. The list is not random: actives were taken first. Their share in the collection is about 2.9%.

SMILES	IMP-1 inhibitor	NLRP3 yeast inh	PolyA inh	SUMO Mot1 rescue	NALP1 inh	VIM-2 inhibitor
O=C(CS(=O)c1ccc(F)cc1)Nc1ccccc1Cl (stereo not drawn)	-1	10	16	+	8	-1
CC(C)Sc1nc2ccccc2n2cnnc12	-2	2	-4	10	8	11*
CCOC(=O)Oc1c(OC)cc(C(=O)O[C@@H]2C[C@@H]3CN4CCc5c([nH]c6cc(OC)ccc56)[C@H]4C[C@@H]3[C@H](C(=O)OC)[C@H]2OC)cc1OC	nt	20	nt	1	nt	nt
O=C(O)/C(=C\c1cccc([N+](=O)[O-])c1)c1ccc(S(=O)(=O)N2CCCCC2)s1	-1	6	6	9	23*	-3
CC1(C)CC(=O)c2cnc(NCC3CCCO3)nc2C1 (stereo not drawn)	6.0*	9	-5	3	10	-1
O=C1NC(=O)C(c2ccccc2)(c2ccccc2)N1	-3	3	-6	332*!	11	-3
CN(C)CCC1c2ccc(Cl)cc2CCc2cccnc21 (stereo not drawn) (tested in a mixture with another compound)	-1	9	-15	-9	40*	0
CCOc1cc(Cl)c(S(=O)(=O)NCCCn2ccnc2)cc1Cl	-5	15	8	356*	nt	0
CCn1c(SCC(N)=O)nc2sc3c(c2c1=O)CCCC3	-4	1	10	-1	-5	-2
CCCCc1nc(SCC(=O)Nc2ncccn2)n[nH]1	0	12	5	nt	10	-2
Cc1cc(=O)n(C)c(=O)n1CCCCOc1ccc([N+](=O)[O-])cc1	-3	-9	4	29	50*	-2
N#CC1=C(S)N(c2ccccc2)C(c2ccc(-c3cccc(Cl)c3)o2)NC1=O (stereo not drawn)	7.5*	13	-9	-17	8	-4
CCCCn1nc(C(=O)Nc2ccc(-n3cnnn3)cc2)c2ccccc2c1=O	nt	26	nt	-13	nt	nt
S=c1[nH]nc(-c2ccc(Cl)cc2)n1CCCN1CCOCC1	-3	19	-1	-19	-13	8.4*
CNC(=O)COc1ncnc2sccc12	-3	nt	nt	nt	2	-2
COC(=O)c1ccccc1S(=O)(=O)N1CCC(C(=O)NC2CCCCC2)CC1	nt	11	nt	-12	nt	nt
Cc1c(O)ccc2c3c(c(=O)oc12)CCCC3	-5	19	nt	-6	21	10*
O=c1c2ccccc2[nH]c(=S)n1CCN1CCCC1	-2	8	-7	1	-5	-3
O=C(COc1ccc2c3c(c(=O)oc2c1)CCC3)N1CCCC1	-3	-3	4	7	2	9.8*
C=C1CC2C(=O)N(Cc3cc(OC)ccc3OC)C(C(=O)OCC)(C(=O)OCC)C1N2C(=O)OC(C)(C)C (stereo not drawn)	nt	3	-7	-2	nt	nt
COc1ccc(Nc2c3c(nc4ccc(C)cc24)CCC3)cc1	-3	6	-6	-30	11	9.1*
Cc1ccccc1C(=O)NC1CCN(C(=O)N(c2ccccc2)c2ccccc2)CC1	4.6*	6	12	-1	1	0
CSc1ccccc1NC(=O)c1cc(-c2cccnc2)nc2ccc(Br)cc12	6.3*	23	2	58	10	-1
COc1cccc(C2C(C(=O)c3cc4ccccc4o3)=C(O)C(=O)N2CCN(C)C)c1OC (stereo not drawn)	-2	5	16	16	nt	0
Clc1ccc(-c2nnnn2-c2ccc(Cl)cc2)cc1	-3	-8	-18	29	nt	-2
C=C[C@@H]1c2c(F)cccc2N(S(=O)(=O)c2ccc(C)cc2)[C@H](c2ccc(C(=O)OC)cc2)C1(C#N)C#N	nt	-46	nt	0	nt	nt
COc1cc(OC)cc(-c2c(C#Cc3ccsc3)c3cc(-c4cccc5[nH]cc(C=O)c45)ccc3n2C)c1	nt	9	nt	-13	nt	nt
O=C(CSC1CC(=O)N(CCc2ccccc2)C1=O)Nc1cccc(Cl)c1 (stereo not drawn)	-2	5	-9	314*	33	-2
O=C(c1cccc(Br)c1)N1CCN(S(=O)(=O)N2CCOCC2)CC1	-3	-2	-11	333*	-15	1
